Results from ChEMBL document CHEMBL1667743, “Functional in vivo imaging of cysteine cathepsin activity in murine model of inflammation” (Bioorg Med Chem, 2011).
Activity calls are given as the source filed them. No cut-off for these calls is given here.

Experiments:
[1] = biological target: Stromelysin-1 (Homo sapiens) (UniProt P08254); test: Activity at MMP3
In short: (§1)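 Recombinant protease (10–40 nM final) incubated with 60.0 µM probe substrate; NIR fluorescence of cleaved quenched probe measured as in the in vitro cathepsin assay (λex 710 nm, λem 767 nm).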

Mus musculus [2] = test: Activity at cathepsin S in zymosan-induced inflammatory paw edema mouse model assessed as ipsi/contralateral paw fluorescent signal at 20 uM, iv after 10 mins; type: functional, organism-based
In short: (§2)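 Mice given zymosan in one hind paw (n = 3); 24 h later 20 µM probe in PBS iv via tail vein (800 nmol/kg). Under 1.5–2% isoflurane, body temperature held with heating pads; tail and upper body masked; images at 10 min, 1, 3, 6, 24 h; identical ROIs over both hind paws, ipsi/contralateral ratio.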

Mus musculus [3] = test: Activity at cathepsin S in zymosan-induced inflammatory paw edema mouse model assessed as ipsi/contralateral paw fluorescent signal at 20 uM, iv after 180 mins; type: functional, organism-based; in short: as §2
Mus musculus [4] = test: Activity at cathepsin S in zymosan-induced inflammatory paw edema mouse model assessed as ipsi/contralateral paw fluorescent signal at 13.3 uM, iv after 24 hrs; type: functional, organism-based
[5] = biological target: Matrix metalloproteinase-9 (Homo sapiens) (UniProt P14780); test: Activity at MMP9; in short: as §1
Mus musculus [6] = test: Activity at cathepsin S in zymosan-induced inflammatory paw edema mouse model assessed as ipsi/contralateral paw fluorescent signal at 20 uM, iv in presence of Dexamethasone; type: functional, organism-based
In short: (§3)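 Zymosan paw inflammation; groups n = 3. Dexamethasone 10 mg/kg oral in 0.6% methylcellulose/0.5% Tween80 1 day before zymosan, shortly after, and 1 h before probe; or E-64 10 or 30 mg/kg ip in 40% DMSO/PBS 2 days and 1 day before, shortly after zymosan, and 1 h before probe. Probe 20 µM iv (800 nmol/kg) 24 h post-zymosan; ipsi/contralateral paw fluorescence imaged.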

[7] = biological target: Matrix metalloproteinase-14 (Homo sapiens) (UniProt P50281); test: Activity at MMP14; in short: as §1
[8] = biological target: Neutrophil collagenase (Homo sapiens) (UniProt P22894); test: Activity at MMP8; in short: as §1
Mus musculus [9] = test: Activity at cathepsin S in zymosan-induced inflammatory paw edema mouse model assessed as ipsi/contralateral paw fluorescent signal at 20 uM, iv in presence of 10 to 30 ug/ml E-64; type: functional, organism-based; conditions: in the assay text read “10 to 30 mg/kg” for “10 to 30 ug/ml”; in short: as §3
[10] = test system: CC(C)(C)OC(=O)NCC[C@H](NC(=O)[C@H](CC1CCCCC1)NC(=O)N1CCOCC1)C(=O)NCCNC(=O)OCC1c2ccccc2-c2ccccc21; test: Activity at recombinant cathepsin B
In short: (§4)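 Active-site-titrated (E-64) recombinant human cathepsins B, L, S and in-house cathepsin K, 10 nM final in pH 6.5 acetate/HEPES buffer with 300 mM NaCl, 0.001% Pluronic and L-cysteine; DMSO-dissolved Cy7/BHQ-3 quenched substrate 0.8–40 µM final (DMSO ≤1%); fluorescence read at 25 °C (λex 710, λem 767 nm); steady-state data fitted by non-linear least squares to Michaelis–Menten with substrate inhibition.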

[11] = test system: CC(C)(C)OC(=O)NCC[C@H](NC(=O)[C@H](CC1CCCCC1)NC(=O)N1CCOCC1)C(=O)NCCNC(=O)OCC1c2ccccc2-c2ccccc21; test: Ratio of Kcat/Km for recombinant cathepsin B; in short: as §4

Stromelysin-1 (Homo sapiens), sequence (P08254 100-477 limits assumed): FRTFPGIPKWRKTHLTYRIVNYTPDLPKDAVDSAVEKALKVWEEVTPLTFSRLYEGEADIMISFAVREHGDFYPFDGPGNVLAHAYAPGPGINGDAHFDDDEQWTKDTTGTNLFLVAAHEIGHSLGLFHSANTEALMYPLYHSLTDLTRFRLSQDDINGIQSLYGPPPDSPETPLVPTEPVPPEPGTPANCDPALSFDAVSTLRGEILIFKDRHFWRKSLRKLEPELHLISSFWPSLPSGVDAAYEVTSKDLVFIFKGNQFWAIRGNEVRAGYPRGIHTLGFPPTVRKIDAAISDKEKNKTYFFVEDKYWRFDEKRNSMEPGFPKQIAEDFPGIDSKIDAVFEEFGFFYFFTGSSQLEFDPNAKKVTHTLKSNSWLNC
Matrix metalloproteinase-9 (Homo sapiens), sequence (P14780 whole entry): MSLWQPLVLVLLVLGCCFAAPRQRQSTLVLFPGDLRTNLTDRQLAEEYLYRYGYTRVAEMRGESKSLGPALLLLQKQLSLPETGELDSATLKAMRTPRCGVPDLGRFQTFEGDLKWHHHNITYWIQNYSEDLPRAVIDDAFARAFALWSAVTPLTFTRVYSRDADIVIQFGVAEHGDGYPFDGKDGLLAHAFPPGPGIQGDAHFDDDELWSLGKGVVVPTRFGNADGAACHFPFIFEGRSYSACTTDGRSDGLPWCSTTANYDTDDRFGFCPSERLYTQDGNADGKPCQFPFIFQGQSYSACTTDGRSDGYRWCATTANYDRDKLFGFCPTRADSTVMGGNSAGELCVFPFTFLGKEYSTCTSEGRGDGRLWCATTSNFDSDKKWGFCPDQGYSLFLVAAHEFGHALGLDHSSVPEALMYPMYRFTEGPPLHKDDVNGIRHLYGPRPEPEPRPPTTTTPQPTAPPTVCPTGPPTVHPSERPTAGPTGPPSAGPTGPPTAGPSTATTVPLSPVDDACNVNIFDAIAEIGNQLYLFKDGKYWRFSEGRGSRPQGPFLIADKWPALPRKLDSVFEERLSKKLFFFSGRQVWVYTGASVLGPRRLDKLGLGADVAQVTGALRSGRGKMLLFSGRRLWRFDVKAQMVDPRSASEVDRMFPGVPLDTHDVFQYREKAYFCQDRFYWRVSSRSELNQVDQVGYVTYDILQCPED
Neutrophil collagenase (Homo sapiens), sequence (P22894 101-467 limits assumed): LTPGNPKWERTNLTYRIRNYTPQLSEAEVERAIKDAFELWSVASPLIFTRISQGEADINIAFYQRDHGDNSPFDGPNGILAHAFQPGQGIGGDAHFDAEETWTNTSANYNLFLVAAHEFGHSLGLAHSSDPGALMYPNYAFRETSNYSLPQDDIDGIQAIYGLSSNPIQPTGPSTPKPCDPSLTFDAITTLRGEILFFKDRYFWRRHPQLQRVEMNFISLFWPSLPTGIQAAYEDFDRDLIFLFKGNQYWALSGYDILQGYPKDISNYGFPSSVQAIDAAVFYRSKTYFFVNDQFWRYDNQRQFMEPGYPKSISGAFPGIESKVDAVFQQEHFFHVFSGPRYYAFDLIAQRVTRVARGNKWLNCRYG

Molecule	Activity [1]	Activity (Mus musculus [2])	Activity (Mus musculus [3])	Activity (Mus musculus [4])	Activity [5]	Activity (Mus musculus [6])	Activity [7]	Activity [8]	Activity (Mus musculus [9])	Km [10] [mM]	kcat/Km [11] [M⁻¹ s⁻¹]
CCN(CC)c1ccc2nc3ccc(/N=N/c4ccc(N(C)CCCC(=O)NCCNC(=O)[C@H](CCNC(=O)CCCCCN5\C(=C/C=C/C=C/C=C/C6N(CC)c7ccc(S(=O)(=O)O)cc7C6(C)C)C(C)(C)c6cc(S(=O)(=O)[O-])ccc65)NC(=O)[C@H](CC5CCCCC5)NC(=O)N5CCOCC5)cc4)cc3[n+](-c3ccccc3)c2c1 (stereo partly specified)	inactive	Active	Active	Active	inactive	inactive	inactive	inactive	inactive		
Cathepsin B (Homo sapiens) (from UniProt P07858)										3.2	332
